Assay outcomes as filed in PubChem.
Rows were chosen to be rich in hits. Some 2.6% of all compounds tested hit in one or more screens of this group.
iPSC survival up = enhancers of single-cell hiPSC survival, primary screen, ATPlite luminescence. 100% = ROCK inhibitor wells, 0% = DMSO. survival enhancement, % at 20 µM. 360,000 compounds, 0.044% hits; in the data active means survival enhancement above about 18%;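 further: cells exposed to compounds for 16 hours before the ATP read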
Exocytosis inh = LAMP-1 surface exposure blockers, TALL-104 cells – cell-based, flow cytometry, MLPCN library, primary screen. 360,000 compounds, 0.66% hits. inhibition, % at 10 µM. TALL-104 LAMP-1 surface exposure; cells stimulated with thapsigargin and PMA;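 active means inhibition above about 55%, limit read from the data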
ABCB6 inh MLPCN = ABCB6 transporter inhibitors, primary screen, K562-ABCB6 cells, flow cytometry, MLPCN library | K562-ABCB6 porphyrin accumulation, 1 h; hits give low values | 360,000 compounds, 0.19% hits | ATP-binding cassette sub-family B member 6 (Homo sapiens), Q9NP58 | fluorescence ratio to DMSO, % at 10 µM;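 active means fluorescence ratio to DMSO below 75%, the collection mean minus 3 SD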;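 further: signal is porphyrin accumulated inside mitochondria; lower ratio means ABCB6 inhibition with less porphyrin fluorescence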
TbMetRS inhib = T. brucei MetRS inhibitors, primary screen, biochemical, luminescence | inhibition, % at 11.9 µM | AID 624268, 2012 | 360,000 compounds, 0.4% hits | methionyl-tRNA synthetase (Trypanosoma brucei brucei) | purified T. brucei MetRS, ATP depletion, Kinase-Glo luminescence;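 active means inhibition above a per-plate cutoff of the control wells' mean inhibition plus 3 SD, cut at about 5.5% in these data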
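technique = Kinase-Glo luminescence, ATP depletion format | system = purified MetRS (methionyl-tRNA synthetase) enzyme from Trypanosoma brucei | timing = 15 min preincubation, 2 h reaction, all 25 °C | evaluation = percent inhibition versus plate control medians | dosing = single dose, 11.9 µM final nominal, 0.9% final DMSO | also added = substrates ATP, L-methionine and bulk Escherichia coli tRNA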
MC4R antagonist = MC4R antagonists of cAMP signaling, primary screen, cell-based, TR-FRET, antagonist arm of biased-ligand search; Melanocortin receptor 4 (Homo sapiens), P32245; MC4R-expressing cells, MTII-stimulated cAMP, LANCE TR-FRET; inhibition, % at 6.5 µM; 360,000 compounds, 0.48% hits; AID 540295, 2011;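 active means inhibition above its plate's cutoff, the mean of tested wells on that plate plus 3 SD, cut at about 29% in these data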
Target sequence (P32245 whole entry, looked up): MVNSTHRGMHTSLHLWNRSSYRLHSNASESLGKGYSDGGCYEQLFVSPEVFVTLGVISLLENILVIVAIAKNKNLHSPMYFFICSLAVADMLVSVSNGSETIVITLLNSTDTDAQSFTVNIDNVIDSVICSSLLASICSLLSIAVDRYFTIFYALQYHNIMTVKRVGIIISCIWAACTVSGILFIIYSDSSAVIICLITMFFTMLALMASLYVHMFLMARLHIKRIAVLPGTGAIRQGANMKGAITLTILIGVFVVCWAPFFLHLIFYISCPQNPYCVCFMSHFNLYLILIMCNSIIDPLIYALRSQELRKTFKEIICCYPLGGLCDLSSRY
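Assay system: U2OS cells stably expressing human melanocortin 4 receptor (MC4R) / Dosing: 6.5 µM / Timing: compound 30 min, challenge 1 h, detection 1 h / Measured by: Eu-cAMP/anti-cAMP TR-FRET, emission 671 nm / Replicates: singlicate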
MC4R barr agon = MC4R agonists recruiting beta-arrestin, primary screen, cell-based, luminescence, agonist arm of biased-ligand search | Melanocortin receptor 4 (Homo sapiens), P32245 | U2OS MC4R beta-arrestin complementation; percent of melanotan II response, DMSO zero | activation, % at 8.9 µM | 360,000 compounds, 0.98% hits | AID 540308, 2011;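 active means activation above a per-plate cutoff, the mean activation of sample wells on that plate plus 3 SD, cut at about 8% in these data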
Hits are given with their value; i = inactive; nt = not tested or not shown.

SMILES	iPSC survival up	Exocytosis inh	ABCB6 inh MLPCN	TbMetRS inhib	MC4R antagonist	MC4R barr agon
O=C(N/N=C/c1ccc2c(c1)OCO2)c1sc2cccc(Cl)c2c1Cl	i	i	i	i	i	8.3
CCN1C(=O)C(CC(=O)Nc2ccc(OC)cc2)N(Cc2ccc(OC)c(OC)c2)C1=S (stereo unspecified)	i	i	i	i	i	i
CCCCN1C(=O)Cc2c1nc(N)c1c(N)nc(N(CCC)CCC)c(C#N)c21	i	72	i	i	i	i
COC(=O)[C@]1(Cc2ccccc2)N[C@H](CN(C)C(=O)Nc2ccccc2)[C@@H]2C(=O)N(C)C(=O)[C@@H]21	28	i	i	i	i	i
COc1ccccc1C(CNC(=O)C(C)Oc1ccc(Br)cc1)N1CCCC1 (stereo unspecified)	i	i	i	i	i	i
O=C(CCC(C(=O)c1ccccc1)c1ccccc1)c1ccccc1 (stereo unspecified)	i	i	i	i	i	i
CC1(C)Cc2cccc(OCC(=O)NCc3ccccc3F)c2O1	i	i	i	i	i	i
CN(C)CCN(Cc1ccccc1)C(=O)[C@H](Cc1ccccc1)N1C(=O)c2ccccc2C1=O	i	i	i	i	i	i
COc1ccc(C(CNC(=O)C(Cc2ccccc2)NC(N)=O)N(C)C)cc1 (stereo unspecified)	i	i	i	i	i	i
Cc1c(Cc2ccccc2)sc(/N=C/c2c(O)ccc3ccccc23)c1C(N)=O	i	i	i	i	i	10
CCN(CC)CCCNC(=S)N1CCN(c2nc(-c3ccc(F)cc3)cs2)CC1	i	69	i	i	i	i
O=C(NC1CCCCC1)C(c1cccnc1)N(C(=O)CCl)c1cccc(Cl)c1 (stereo unspecified)	i	i	i	i	i	13
COc1ccc(/C=N/Nc2cc(C)nc3ccccc23)cc1	i	60	i	i	i	i
Cc1cc(Cl)ccc1OC(C)C(=O)NCCCn1ccnc1 (stereo unspecified)	i	i	i	i	i	i
COc1ccc(/C=N\NC(=O)c2ccc(-c3ccccc3)cc2)cc1COC(C)=O	i	i	i	i	i	9.1
O=C(COC(=O)CCc1c[nH]c2ccccc12)Nc1ccc([N+](=O)[O-])cc1	i	i	i	i	i	8.6
CC(=O)N[C@@H](Cc1c[nH]c2ccccc12)C(=O)NC1CC1	i	i	i	i	i	i
COC(=O)C1=C(C)N(Cc2ccccc2)C(=NCc2ccccc2)N[C@H]1c1cccc(C(F)(F)F)c1	i	i	i	i	i	16
Cc1ccc2nc(/C(C#N)=C\c3ccc([N+](=O)[O-])o3)[nH]c2c1	i	62	i	i	i	766
COC(=O)c1ccc(C(=O)OC)c(NC(=O)CSc2cccc[n+]2[O-])c1	22	i	i	i	i	i
O=C1S/C(=C\c2ccc(N3CCOCC3)o2)C(=O)N1Cc1c(F)cccc1Cl	i	88	i	i	i	i
Cc1cc(NC(=O)c2cc(S(=O)(=O)N3CCCCC3)ccc2C)no1	i	i	i	i	i	i
CCN(CC(=O)Nc1ccc(NC(C)=O)cc1)C(=O)CN1C(=O)NC2(CCCC2)C1=O	i	i	i	i	i	i
Cc1ccc(CCNC(=O)CS(=O)Cc2nc(-c3ccccc3Cl)oc2C)cc1 (stereo unspecified)	i	i	i	i	i	i
NNC(=O)CNC(c1ccccc1)c1cc(Br)ccc1N (stereo unspecified)	i	i	i	i	i	i
SMILES	iPSC survival up	Exocytosis inh	ABCB6 inh MLPCN	TbMetRS inhib	MC4R antagonist	MC4R barr agon
Cc1cc(/C=C2\SC(=S)N(Cc3ccco3)C2=O)c(C)n1-c1ccccc1	i	i	i	i	i	i
C[C@H](CO)N1C[C@H](C)[C@H](CN(C)Cc2ccc(C(=O)O)cc2)OCc2ccccc2-c2c(n(C)c3ccccc23)C1=O	i	i	i	i	i	i
Cc1ccccc1N1CCN(C2CCCN(C(=O)CCN3CCCO3)C2)CC1 (stereo unspecified)	i	i	i	i	i	i
CC(C)Oc1ccc(C(=O)NC2CCSc3ccccc32)cc1 (stereo unspecified)	i	i	i	i	i	i
CC(C)(C)c1ccc(OCC(=O)Nc2ccc3c4c(cccc24)C(=O)NC3=O)cc1	i	i	i	i	i	i
O=C(/C=C/c1ccc([N+](=O)[O-])cc1)c1ccccc(=O)c1O	i	56	i	i	i	i
Cc1cc(NC(=O)c2ccc(Br)c([N+](=O)[O-])c2)no1	i	i	i	i	i	9.3
COc1ccc(NC(=O)c2ccco2)cc1NC(=O)c1ccccc1F	i	i	i	i	i	9.4
CCNC(=S)N1CCN(C(=O)C(Cc2ccccc2)NC(C)=O)CC1 (stereo unspecified)	i	i	i	i	i	i
CCN(CC)CCN(C(=O)c1ccc2c(c1)CCCC2)c1nc2cc(OC)c(OC)cc2s1	i	56.1	i	i	i	i
CCOc1ccc(S(=O)(=O)Nc2ccc(F)cc2)c(C)c1C	i	i	i	i	i	8.8
OC(CN1CCN(C(c2ccccc2)c2ccccc2)CC1)c1ccccc1 (stereo unspecified)	i	i	i	i	i	10.0
O=C(Nc1cc([N+](=O)[O-])ccc1O)c1cccc(C(=O)Nc2cc([N+](=O)[O-])ccc2O)c1	i	i	i	i	i	i
COc1ccc2c(c1)CC/C(=C/c1ccncc1)C2=O	i	i	i	i	i	i
O=C1S/C(=C/c2ccc(N3CCOCC3)o2)C(=O)N1Cc1c(F)cccc1Cl	i	106	i	i	i	i
C#CCOCCOCCOCCNc1nc(N2CCN(C(=O)CCCCCCCCCCNC(=O)Cn3cc(CCCCCN)nn3)CC2)nc(N2CCN(C(=O)CCCCCCCCCCNC(=O)[C@@H](CCSC)n3cc(CCO)nn3)CC2)n1	i	65.1	i	i	i	i
CCOC(=O)c1c(NC(C)=O)sc2c1CCC(C=O)=C2Sc1ccccc1	i	95	i	i	i	i
COc1ccc(C(=O)NNC(=O)c2ccc3ccccc3c2)cc1	i	i	i	i	i	i
CCN1CCN(Cc2ccc(NC(=O)c3ccc(C)c(NC(=O)C4=NN(c5ccccc5)C(=O)C4)c3)cc2C(F)(F)F)CC1	i	i	i	i	i	i
CC(C)N1CCc2c(sc(NC(=O)c3cc(-c4cccs4)nc4ccccc34)c2C(N)=O)C1	i	76.3	i	i	i	i
COc1ccc(CC(=O)NCC2CCCN(Cc3ccccc3Cl)C2)cc1 (stereo unspecified)	i	i	i	i	i	i
O=C(CNC(=O)c1cccc(Br)c1)N/N=C/c1cn[nH]c1-c1ccccc1	i	i	i	i	i	i
COc1ccc(CC(=O)Nc2cccc(-c3nnc(-c4ccc(C)cc4)o3)c2)cc1OC	i	88	i	i	i	i
O=C(CCN1C(=O)/C(=C/c2ccccc2)SC1=S)NCCc1ccc(O)cc1	i	i	i	i	i	9.3
C=CC[C@@H](CC(=O)N(CCO)Cc1ccccc1)C(=O)N[C@H](COC(=O)[C@@H](CC=C)CC(=O)OC(C)(C)C)Cc1ccccc1	i	i	i	i	i	9.3
CCOC(=O)c1ccccc1-c1csc(N)n1	i	i	i	i	i	i
